Source: paper PMC7408256 (ACS Omega, 2020)

Legend:
K-562 = test: NCI one-dose screen: K-562; format: cell-based; conditions: Homo sapiens, K562, read-out: Growth inhibition percentage (GI %)
Summary of the method: (§1)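 Cells grown in RPMI 1640 with 5% FBS and 2 mM L-glutamine, seeded at 5000–40,000 cells/well, preincubated 24 h at 37 °C and 5% CO2. Time-zero plates were TCA-fixed. Test compound (DMSO stock diluted in gentamicin medium) was added at a final 10^-5 M for 48 h. Cells were TCA-fixed (80% for suspension lines), SRB-stained and read at 515 nm. GI% = 100 − % growth versus untreated control.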

SR = test: NCI one-dose screen: SR; format: cell-based; conditions: Homo sapiens, read-out: Growth inhibition percentage (GI %)
Summary of the method: (§2)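 Human tumour lines grown in RPMI 1640 with 5% FBS and 2 mM L-glutamine, seeded at 5000–40,000 cells/well, 24 h at 37 °C, 5% CO2. Time-zero plates TCA-fixed. Test compound (DMSO stock at 400× final) added to a final 10 µM, 48 h at 37 °C. Cells fixed with cold TCA (50% adherent, 80% suspension) and stained with sulforhodamine B; absorbance read at 515 nm. GI% = 100 − % growth relative to untreated control.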

A549/ATCC = test: NCI one-dose screen: A549/ATCC; format: cell-based; conditions: Homo sapiens, A549, read-out: Growth inhibition percentage (GI %)
Summary of the method: as §1

NCI 58 human cell lines = test: NCI one-dose screen: whole panel summary; format: cell-based
Summary of the method: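 NCI 58-line single-dose screen in nine subpanels. Cells were exposed for 48 h at 37 °C to a final 10 µM test compound. Growth was measured by sulforhodamine B staining against time-zero and untreated-control plates. For each compound, percent growth relative to untreated cells was averaged across the panel as mean % growth. GI% per line = 100 − % growth.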

[1] = test system: newly formed blood capillaries of HET-CAM; test: HET-CAM angiogenesis study; format: in vivo, hen
Summary of the method: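 Fertilized hen eggs were incubated 9 days at 37 °C with rotation, in groups of three. Test compound at 40 μM in 40 μL of 40% DMSO in saline was dropped onto a 5 mm filter-paper disc on the CAM. Control got 40 μL vehicle. On day 11 each egg was angiographed. Newly formed small vessels within a 100 mm2 circle were counted by image analysis. One-way ANOVA with Dunnett's test.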

c-Met kinase = conditions: read-out: IC50 c-Met; cited from earlier work
multiple tyrosine kinase = conditions: target not named at the place (multiple tyrosine kinase; context VEGFR2) ref 14; cited from earlier work
chick embryos / HET-CAM = test: HET-CAM mortality and toxicity; format: in vivo, hen; conditions: 40 μM, 40 μL in 40% DMSO in sterile saline, applied 9th day, examined 11th day
Summary of the method: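 Hen eggs were incubated at 37 °C with 2-hourly rotation and candled on day 5; dead eggs were excluded. A window was opened and taped. On day 9, 40 μL of test compound (40 or 100 μM, in 40% or 100% DMSO in saline) went onto a 5 mm filter disc at a low-vessel-density CAM area, 3 eggs/concentration. Embryo toxicity and mortality were assessed by candling on day 11.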

VEGFR2 = conditions: cited from earlier work
MOLT-4 = test: NCI one-dose screen: MOLT-4; format: cell-based; conditions: Homo sapiens, MOLT-4, read-out: Growth inhibition percentage (GI %)
Summary of the method: as §1

EKVX = test: NCI one-dose screen: EKVX; format: cell-based; conditions: Homo sapiens, read-out: Growth inhibition percentage (GI %)
Summary of the method: as §1

NCI-H460 = test: NCI one-dose screen: NCI-H460; format: cell-based; conditions: Homo sapiens, NCI-H460, read-out: Growth inhibition percentage (GI %)
Summary of the method: as §1

HCC-2998 = test: NCI one-dose screen: HCC-2998; format: cell-based; conditions: Homo sapiens, HCC 2998, read-out: Growth inhibition percentage (GI %)
Summary of the method: as §1

HCT-116 = test: NCI one-dose screen: HCT-116; format: cell-based; conditions: Homo sapiens, HCT-116, read-out: Growth inhibition percentage (GI %), HCT-116, colon cancer; single dose 10 μM
Summary of the method: as §1

SF-539 = test: NCI one-dose screen: SF-539; format: cell-based; conditions: Homo sapiens, SF-539, read-out: Growth inhibition percentage (GI %)
Summary of the method: as §1

SNB-19 = test: NCI one-dose screen: SNB-19; format: cell-based; conditions: Homo sapiens, SNB-19, read-out: Growth inhibition percentage (GI %)
Summary of the method: as §1

SK-MEL-2 = test: NCI one-dose screen: SK-MEL-2; format: cell-based; conditions: Homo sapiens, SK-MEL-2, read-out: Growth inhibition percentage (GI %)
Summary of the method: as §1

OVCAR-3 = test: NCI one-dose screen: OVCAR-3; format: cell-based; conditions: Homo sapiens, OVCAR-3, read-out: Growth inhibition percentage (GI %)
Summary of the method: as §1

786-0 = test: NCI one-dose screen: 786-0; format: cell-based; conditions: Homo sapiens, 786-0, read-out: Growth inhibition percentage (GI %)
Summary of the method: as §1

RXF 393 = test: NCI one-dose screen: RXF 393; format: cell-based; conditions: Homo sapiens, RXF 393, read-out: Growth inhibition percentage (GI %)
Summary of the method: as §1

MCF7 = test: NCI one-dose screen: MCF7; format: cell-based; conditions: Homo sapiens, MCF7, read-out: Growth inhibition percentage (GI %)
Summary of the method: as §1

MDA-MB-231 = test: NCI one-dose screen: MDA-MB-231; format: cell-based; conditions: Homo sapiens, MDA-MB-231, read-out: Growth inhibition percentage (GI %)
Summary of the method: as §1

TK-10 = test: NCI one-dose screen: TK-10; format: cell-based; conditions: Homo sapiens, TK-10, read-out: Growth inhibition percentage (GI %)
Summary of the method: as §2

PC-3 = test: NCI one-dose screen: PC-3; format: cell-based; conditions: Homo sapiens, PC-3, read-out: Growth inhibition percentage (GI %)
Summary of the method: as §1

T-47D = test: NCI one-dose screen: T-47D; format: cell-based; conditions: Homo sapiens, T47D, read-out: Growth inhibition percentage (GI %)
Summary of the method: as §2

[2] = 40 μM, versus 40% DMSO negative control

COc1ccc(C2=Nn3c(NN=C4C(=O)Nc5ccc(Cl)cc54)nnc3SC2)cc1 [6l, 5-Chloro-3-(2-(6-(4-methoxyphenyl)-7H-[1,2,4]triazolo[3,4-b][1,3,4]thiadiazin-3-yl)hydrazineylidene)indolin-2-one]
inhibition at 10 µM (K-562): 15% | inhibition at 10 µM (SR): 23% | inhibition at 10 µM (A549/ATCC): 23% | sensitive cell lines no. (NCI 58 human cell lines; number of cell lines of the panel with GI % shown (higher than 10%), 10 μM): 6

COc1ccc(C2=Nn3c(NN=C4C(=O)N(Cc5ccccc5)c5ccccc54)nnc3SC2)cc1 [6x, 1-Benzyl-3-(2-(6-(4-methoxyphenyl)-7H-[1,2,4]triazolo[3,4-b][1,3,4]thiadiazin-3-yl)hydrazineylidene)indolin-2-one]
change in the number of blood vessels (in words) [1, 2]: significant decrease

C[C@@H]1C[C@H]2[C@@H]3CCC4=CC(=O)C=C[C@]4(C)[C@@]3(F)[C@@H](O)C[C@]2(C)[C@@]1(O)C(=O)CO [DEXA, dexamethasone, reference compound]
reduction in the number of newly formed blood capillaries ([1]; DEXA 0.02 μg, positive control, versus 40% DMSO, P < 0.001): 54%

Cc1[nH]c(/C=C2\C(=O)Nc3ccc(S(=O)(=O)N(C)c4cccc(Cl)c4)cc32)c(C)c1C(=O)N1CCN(C)CC1 [SU11274]
IC50 (c-Met kinase): 12 nM

CCN(CC)CCNC(=O)c1c(C)[nH]c(/C=C2\C(=O)Nc3ccc(F)cc32)c1C [sunitinib]
Ki (multiple tyrosine kinase): 9 nM

COc1ccc(C2=Nn3c(NN=C4C(=O)N(C)c5ccc(Cl)cc54)nnc3SC2)cc1 [6u, 5-Chloro-3-(2-(6-(4-methoxyphenyl)-7H-[1,2,4]triazolo[3,4-b][1,3,4]thiadiazin-3-yl)hydrazineylidene)-1-methylindolin-2-one]
toxicity / mortality against HET-CAM and the chick embryos (chick embryos / HET-CAM): toxic

CCCN1C(=O)C(=NNc2nnc3n2N=C(c2ccc(OC)cc2)CS3)c2cc(Cl)ccc21 [6w, 5-Chloro-3-(2-(6-(4-methoxyphenyl)-7H-[1,2,4]triazolo[3,4-b][1,3,4]thiadiazin-3-yl)hydrazineylidene)-1-propylindolin-2-one]
toxicity / mortality against HET-CAM and the chick embryos (chick embryos / HET-CAM): toxic

Cc1[nH]c(/C=C2\C(=O)Nc3ccccc32)c(C)c1CCC(=O)O [Orantinib]
Ki (VEGFR2; read-out: Ki VEGFR2): 9 nM

Cc1ccc(C2=Nn3c(NN=C4C(=O)Nc5ccccc54)nnc3SC2)cc1 [6c, 3-(2-(6-(p-Tolyl)-7H-[1,2,4]triazolo[3,4-b][1,3,4]thiadiazin-3-yl)hydrazineylidene)-indolin-2-one]
toxicity / mortality against HET-CAM and the chick embryos (chick embryos / HET-CAM): toxic

COc1ccc(C2=Nn3c(N/N=C4\C(=O)Nc5ccc(F)cc54)nnc3SC2)cc1 [6j, 5-Fluoro-3-(2-(6-(4-methoxyphenyl)-7H-[1,2,4]triazolo[3,4-b][1,3,4]thiadiazin-3-yl) hydrazineylidene)indolin-2-one]
toxicity / mortality against HET-CAM and the chick embryos (chick embryos / HET-CAM): toxic

O=C1Nc2ccccc2C1=NNc1nnc2n1N=C(c1ccccc1)CS2 [6a, 3-(2-(6-Phenyl-7H-[1,2,4]triazolo[3,4-b][1,3,4]thiadiazin-3-yl)hydrazineylidene)indolin-2-one]
inhibition at 10 µM (K-562): 23% | inhibition at 10 µM (MOLT-4): 13% | inhibition at 10 µM (SR): 23% | inhibition at 10 µM (EKVX): 13% | inhibition at 10 µM (NCI-H460): 17% | inhibition at 10 µM (HCC-2998): 19% | inhibition at 10 µM (HCT-116): 14% | inhibition at 10 µM (SF-539): 18% | inhibition at 10 µM (SNB-19): 17% | inhibition at 10 µM (SK-MEL-2): 13% | inhibition at 10 µM (OVCAR-3): 12% | inhibition at 10 µM (786-0): 19% | inhibition at 10 µM (RXF 393): 18% | inhibition at 10 µM (MCF7): 29% | inhibition at 10 µM (MDA-MB-231): 12% | GI (range over the susceptible cell lines listed in the sentence) (NCI 58 human cell lines; single dose 10 μM, cell lines as listed in the sentence): 35–57% | increase in the number of newly formed blood capillaries [1, 2]: 33%

COc1ccc(C2=Nn3c(NN=C4C(=O)Nc5ccc(OC)cc54)nnc3SC2)cc1 [6n, 5-Methoxy-3-(2-(6-(4-methoxyphenyl)-7H-[1,2,4]triazolo[3,4-b][1,3,4]thiadiazin-3-yl)hydrazineylidene)indolin-2-one]
inhibition at 10 µM (K-562): 19% | inhibition at 10 µM (MOLT-4): 12% | inhibition at 10 µM (A549/ATCC): 29% | inhibition at 10 µM (TK-10): 17% | inhibition at 10 µM (PC-3): 10% | inhibition at 10 µM (T-47D): 15% | change in the number of blood vessels (in words) [1, 2]: significant decrease | reduction in the number of newly formed blood capillaries (angiogenesis) ([1]; 40 μM, versus 40% DMSO negative control, 11th day): 27%

Cc1[nH]c(/C=C2\C(=O)Nc3ccc(F)cc32)c(C)c1C(=O)NC[C@H](O)CN1CCOCC1 [SU14813]
IC50 (VEGFR2; read-out: IC50 VEGFR2): 40 nM
